Values after ≈ are worked out from the molar mass of the structure shown. Active and inactive are the calls of the source.
Legend:
Candida tropicalis [1] = assay: Antimicrobial activity against Candida tropicalis BR-A9 grown as biofilm after 48 hrs by XTT reduction assay; type: functional
Summary of the method: (§1)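 Isolates were grown on Sabouraud agar (30°C, 24 h), then overnight in RPMI 1640 with MOPS, pH 7.0, at 35°C with shaking. Cells were washed and set to ~1 × 10^7 cells/ml, attached 1.5 h at 37°C, and grown 24 h. Biofilms were then exposed to caspofungin in 10 twofold dilutions (2–1,024 μg/ml) for 48 h at 35°C with shaking. Read-out was XTT-menadione, 1 h, 35°C, dark, A490, cell-free blank subtracted. MIC was the 50% drop in activity versus drug-free control. Tested in duplicate.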

Candida tropicalis [2] = assay: Antimicrobial activity against Candida tropicalis BR-A24 grown as planktonic cell after 48 hrs by XTT reduction assay; type: functional
Summary of the method: (§2)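 Planktonic broth microdilution followed CLSI M27-A2, with caspofungin dissolved in water. After 48 h, XTT-menadione was added to the wells and plates were kept 1 h at 35°C in the dark. Plates were then centrifuged and supernatant A490 was read. MIC was the lowest concentration giving a 50% decrease in metabolic activity versus drug-free control. Paradoxical growth was defined as ≥20% of control activity above the MIC.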

Candida orthopsilosis [3] = assay: Antimicrobial activity against Candida orthopsilosis BR-A33 grown as biofilm assessed as concentration producing paradoxical growth after 48 hrs by XTT reduction assay; type: functional
Summary of the method: (§3)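 Sabouraud-grown cells were shaken overnight (18 h, 120 rpm, 35°C) in RPMI 1640 with MOPS at pH 7.0, then washed and set at ~1 × 10^7 cells/ml. Attachment lasted 1.5 h at 37°C, and growth ran 24 h before challenge. Caspofungin was added in RPMI at 2–1,024 μg/ml (10 doublings) for 48 h at 35°C with shaking. XTT-menadione was read at 490 nm after 1 h at 35°C in the dark, with blank wells subtracted. MIC was taken as 50% reduction versus drug-free wells, and PG as >50% of control above MIC. Assays were run in duplicate.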

Candida orthopsilosis [4] = assay: Effect on morphology in Candida orthopsilosis grown as biofilm assessed as rounding and clumping at 32 ug/ml after 48 hrs; type: functional, organism-based
Summary of the method: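 Biofilms formed in RPMI 1640 wells were exposed to caspofungin for 48 h and compared with drug-free control wells. Wells were examined in the plate under an inverted light microscope at ×200 and photographed.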

Candida tropicalis [5] = assay: Antimicrobial activity against Candida tropicalis BR-A24 grown as planktonic cell assessed as paradoxical growth after 48 hrs by XTT reduction assay; type: functional, organism-based
Summary of the method: (§4)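 Planktonic broth microdilution followed CLSI M27-A2, with caspofungin dissolved in water. After 48 h, XTT-menadione was added to each well and plates were incubated 1 h at 35°C in the dark. Cells were pelleted by centrifugation and the supernatant was read at 490 nm. MIC was the lowest concentration giving a 50% drop in metabolic activity versus the drug-free control. PG was ≥20% of drug-free activity above the MIC.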

Candida tropicalis [6] = assay: Antimicrobial activity against Candida tropicalis BR-A14 grown as planktonic cell after 48 hrs by XTT reduction assay; type: functional; summary of the method: as §4
Candida parapsilosis [7] = assay: Antimicrobial activity against Candida parapsilosis BR-A29 grown as biofilm assessed as concentration producing paradoxical growth after 48 hrs by XTT reduction assay; type: functional
Summary of the method: (§5)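 Clinical isolates were grown overnight (18 h, 35°C, 120 rpm) in RPMI 1640 with MOPS, pH 7.0, then washed and set to ~1 × 10^7 cells/ml. Cells attached for 1.5 h at 37°C, 75 rpm, then biofilms grew 24 h. Caspofungin was given as doubling dilutions of 2–1,024 μg/ml for 48 h at 35°C, 75 rpm. Read-out was XTT-menadione in PBS, 1 h at 35°C in the dark, A490, cell-free blank subtracted. MIC was a 50% drop in activity versus drug-free; PG was >50% of control above MIC. Run in duplicate.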

Candida tropicalis [8] = assay: Antimicrobial activity against Candida tropicalis BR-A8 grown as biofilm after 48 hrs by XTT reduction assay; type: functional; summary of the method: as §1
Candida orthopsilosis [9] = assay: Antimicrobial activity against Candida orthopsilosis BR-A36 grown as biofilm assessed as concentration producing paradoxical growth after 48 hrs by XTT reduction assay; type: functional; summary of the method: as §3
Candida orthopsilosis [10] = assay: Antimicrobial activity against Candida orthopsilosis BR-A32 grown as planktonic cell after 48 hrs by XTT reduction assay; type: functional; settings: Lodderomyces orthopsilosis; summary of the method: as §2
Candida parapsilosis [11] = assay: Antimicrobial activity against Candida parapsilosis BR-A29 grown as planktonic cell assessed as concentration producing paradoxical growth after 48 hrs by XTT reduction assay; type: functional; summary of the method: as §4
Candida orthopsilosis [12] = assay: Antimicrobial activity against Candida orthopsilosis BR-A37 grown as biofilm assessed as concentration producing paradoxical growth after 48 hrs by XTT reduction assay; type: functional; summary of the method: as §3
Candida orthopsilosis [13] = assay: Antimicrobial activity against Candida orthopsilosis BR-A33 grown as planktonic cell after 48 hrs by XTT reduction assay; type: functional; settings: Lodderomyces orthopsilosis
Summary of the method: (§6)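 Planktonic cells were tested by CLSI M27-A2 broth microdilution with caspofungin in water, incubated 48 h. XTT-menadione was added to each well, plates were held 1 h at 35°C in the dark and centrifuged, and supernatant absorbance was read at 490 nm. MIC was defined as 50% decrease in metabolic activity versus drug-free control. PG was defined as ≥20% of control activity at concentrations above MIC.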

Candida metapsilosis [14] = assay: Antimicrobial activity against Candida metapsilosis BR-A43 grown as planktonic cell after 48 hrs by XTT reduction assay; type: functional; settings: Lodderomyces metapsilosis; summary of the method: as §6
Candida parapsilosis [15] = assay: Antimicrobial activity against Candida parapsilosis BR-A27 grown as planktonic cell after 48 hrs by XTT reduction assay; type: functional; settings: Lodderomyces parapsilosis; summary of the method: as §2
Candida tropicalis [16] = assay: Antimicrobial activity against Candida tropicalis BR-A24 grown as biofilm assessed as concentration producing paradoxical growth after 48 hrs by XTT reduction assay; type: functional; summary of the method: as §5
Candida tropicalis [17] = assay: Antimicrobial activity against Candida tropicalis BR-A9 grown as planktonic cell after 48 hrs by XTT reduction assay; type: functional; summary of the method: as §2
Candida parapsilosis [18] = assay: Antimicrobial activity against Candida parapsilosis BR-A31 grown as planktonic cell assessed as paradoxical growth after 48 hrs by XTT reduction assay; type: functional, organism-based; summary of the method: as §4
Candida tropicalis [19] = assay: Antimicrobial activity against Candida tropicalis BR-A18 grown as planktonic cell after 48 hrs by XTT reduction assay; type: functional; summary of the method: as §4
Candida orthopsilosis [20] = assay: Antimicrobial activity against Candida orthopsilosis BR-A39 grown as biofilm after 48 hrs by XTT reduction assay; type: functional; settings: Lodderomyces orthopsilosis; summary of the method: as §1
Candida tropicalis [21] = assay: Antimicrobial activity against Candida tropicalis BR-A8 grown as planktonic cell assessed as concentration producing paradoxical growth after 48 hrs by XTT reduction assay; type: functional; summary of the method: as §4
Candida parapsilosis [22] = assay: Antimicrobial activity against Candida parapsilosis BR-A25 grown as planktonic cell after 48 hrs by XTT reduction assay; type: functional; settings: Lodderomyces parapsilosis; summary of the method: as §2
Candida parapsilosis [23] = assay: Antimicrobial activity against Candida parapsilosis BR-A25 grown as planktonic cell assessed as concentration producing paradoxical growth after 48 hrs by XTT reduction assay; type: functional; summary of the method: as §4
Candida albicans [24] = assay: Antimicrobial activity against Candida albicans BR-A2 grown as biofilm after 48 hrs by XTT reduction assay; type: functional; summary of the method: as §1
Candida metapsilosis [25] = assay: Antimicrobial activity against Candida metapsilosis BR-A41 grown as biofilm assessed as concentration producing paradoxical growth after 48 hrs by XTT reduction assay; type: functional; summary of the method: as §3
Candida orthopsilosis [26] = assay: Antimicrobial activity against Candida orthopsilosis BR-A34 grown as planktonic cell after 48 hrs by XTT reduction assay; type: functional; settings: Lodderomyces orthopsilosis; summary of the method: as §6
Candida metapsilosis [27] = assay: Antimicrobial activity against Candida metapsilosis BR-A42 grown as planktonic cell assessed as paradoxical growth after 48 hrs by XTT reduction assay; type: functional, organism-based; summary of the method: as §6
Candida albicans [28] = assay: Antimicrobial activity against Candida albicans BR-A7 grown as planktonic cell assessed as paradoxical growth after 48 hrs by XTT reduction assay; type: functional, organism-based; summary of the method: as §6

Question: With `CC[C@H](C)C[C@H](C)CCCCCCCCC(=O)N[C@H]1C[C@@H](O)[C@@H](NCCN)NC(=O)[C@@H]2[C@@H](O)CCN2C(=O)[C@H]([C@H](O)CCN)NC(=O)[C@H]([C@H](O)[C@@H](O)c2ccc(O)cc2)NC(=O)[C@@H]2C[C@@H](O)CN2C(=O)[C@H]([C@@H](C)O)NC1=O` [CASPOFUNGIN] as the compound, how does the MIC (Candida tropicalis [1]) read?
Answer: Its MIC is 2 µg/mL (≈ 1.83 µM).

Question: What about the MIC (Candida tropicalis [2]) of the same compound?
Answer: The MIC was 1 µg/mL (≈ 0.915 µM).

Question: And the Activity (Candida orthopsilosis [3])?
Answer: Its Activity is 32 µg/mL.

Question: And the Activity (Candida orthopsilosis [4])?
Answer: The Activity was “Active”.

Question: And the Activity (Candida tropicalis [5])?
Answer: The Activity was “Active”.

Question: And the MIC (Candida tropicalis [6])?
Answer: The MIC was 0.5 µg/mL (≈ 0.457 µM).

Question: And the Activity (Candida parapsilosis [7])?
Answer: The Activity was 16 µg/mL.

Question: What about the MIC (Candida tropicalis [8]) of the same compound?
Answer: Its MIC is 2 µg/mL (≈ 1.83 µM).

Question: What about the Activity (Candida orthopsilosis [9]) of the same compound?
Answer: The Activity was 16 µg/mL.

Question: What about the MIC (Candida orthopsilosis [10]) of the same compound?
Answer: Its MIC is 2 µg/mL (≈ 1.83 µM).

Question: And the Activity (Candida parapsilosis [11])?
Answer: The Activity was 32 µg/mL.

Question: What about the Activity (Candida orthopsilosis [12]) of the same compound?
Answer: The Activity was 32 µg/mL.

Question: And the MIC (Candida orthopsilosis [13])?
Answer: The MIC was 1 µg/mL (≈ 0.915 µM).

Question: And the MIC (Candida metapsilosis [14])?
Answer: The MIC was 2 µg/mL (≈ 1.83 µM).

Question: What about the MIC (Candida parapsilosis [15]) of the same compound?
Answer: Its MIC is 2 µg/mL (≈ 1.83 µM).

Question: What about the Activity (Candida tropicalis [16]) of the same compound?
Answer: The Activity was 8 µg/mL.

Question: What about the MIC (Candida tropicalis [17]) of the same compound?
Answer: Its MIC is 1 µg/mL (≈ 0.915 µM).

Question: And the Activity (Candida parapsilosis [18])?
Answer: The Activity was “inactive”.

Question: What about the MIC (Candida tropicalis [19]) of the same compound?
Answer: The MIC was 0.5 µg/mL (≈ 0.457 µM).

Question: What about the MIC (Candida orthopsilosis [20]) of the same compound?
Answer: The MIC was 2 µg/mL (≈ 1.83 µM).

Question: What about the Activity (Candida tropicalis [21]) of the same compound?
Answer: Its Activity is 8 µg/mL.

Question: What about the MIC (Candida parapsilosis [22]) of the same compound?
Answer: The MIC was 2 µg/mL (≈ 1.83 µM).

Question: What about the Activity (Candida parapsilosis [23]) of the same compound?
Answer: Its Activity is 32 µg/mL.

Question: What about the MIC (Candida albicans [24]) of the same compound?
Answer: The MIC was 2 µg/mL (≈ 1.83 µM).

Question: What about the Activity (Candida metapsilosis [25]) of the same compound?
Answer: The Activity was 16 µg/mL.

Question: And the MIC (Candida orthopsilosis [26])?
Answer: Its MIC is 1 µg/mL (≈ 0.915 µM).

Question: And the Activity (Candida metapsilosis [27])?
Answer: The Activity was “inactive”.

Question: What about the Activity (Candida albicans [28]) of the same compound?
Answer: The Activity was “Active”.
